Series [1] is described as follows: Antitumor activity against mouse B16F10 cells xenografted in mouse assessed as inhibition of tumor growth at 40 mg/kg, iv after 25 days. The series is classed as functional. The note with it: B16-F10, iv, 600 h. In a few lines:
(§1)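 B16-F10 cells implanted subcutaneously in the right oxter of ICR mice weighing 18-22 g. After 7 days, animals weighed and randomized into groups of 10. Dosed intravenously with vehicle (saline with 1% DMSO/2% poloxamer, 0.4 ml/mouse), 40 mg/kg test agent, or 5-FU 20 mg/kg. Killed on day 25 after implantation. Tumors excised and weighed; inhibition = (1 − treated/vehicle mean tumor weight)×100; body weights recorded at start and end.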

Series [2] can be described thus: Antiproliferative activity against human PC3 cells after 72 hrs by MTT assay. The series is classed as functional, cell-based. The settings on record: PC-3, 72 h. The gist of the method:
(§2)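 Cells seeded at 5×10^4/well, grown 24 h at 37 °C in 5% CO₂, then exposed to compounds dissolved in DMSO at a range of concentrations for 72 h. MTT (5 mg/mL in PBS) added for 4 h, then OD read at 570 nm. IC50 taken from dose-response curves, mean ± S.D. of three independent experiments.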
Background: Tetrazolium assays rely on reduction of a dye to a coloured formazan, in cell work by metabolically active cells.

Series [3] is described as follows: Antiproliferative activity against human Caco2 cells after 72 hrs by MTT assay. The class given is functional, cell-based. The settings on record: Caco-2, 72 h. The gist of the method: as §2
In series [4] the target is T1, Prostaglandin G/H synthase 2 (Rattus norvegicus, UniProt P35355).
T1 sequence (P35355 whole entry): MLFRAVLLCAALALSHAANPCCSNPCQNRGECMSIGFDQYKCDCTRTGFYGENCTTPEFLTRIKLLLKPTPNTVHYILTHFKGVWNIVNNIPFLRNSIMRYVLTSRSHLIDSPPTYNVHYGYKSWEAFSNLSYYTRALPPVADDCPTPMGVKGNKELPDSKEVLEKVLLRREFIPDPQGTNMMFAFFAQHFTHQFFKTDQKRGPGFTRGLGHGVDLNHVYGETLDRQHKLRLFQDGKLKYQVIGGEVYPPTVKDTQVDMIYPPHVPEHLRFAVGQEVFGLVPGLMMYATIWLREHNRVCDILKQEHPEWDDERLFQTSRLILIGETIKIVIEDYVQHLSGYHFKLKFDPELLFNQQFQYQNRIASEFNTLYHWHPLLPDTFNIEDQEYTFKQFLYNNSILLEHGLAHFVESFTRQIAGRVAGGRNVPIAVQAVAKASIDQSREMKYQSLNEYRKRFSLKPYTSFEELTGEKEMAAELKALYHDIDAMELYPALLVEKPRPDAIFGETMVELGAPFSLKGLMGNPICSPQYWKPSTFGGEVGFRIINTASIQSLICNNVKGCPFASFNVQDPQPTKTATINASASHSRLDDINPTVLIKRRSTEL
The series is described as follows: Inhibition of COX2 in rat abdominal macrophages assessed as PGE2 production pretreated for 30 mins followed by addition of 10 uM arachidonic acid as substrate for 20 mins by EIA.

Series [5] can be described thus: Antiproliferative activity against mouse B16F10 cells after 72 hrs by MTT assay. The series is classed as functional, cell-based. The settings on record: B16-F10, 72 h. The gist of the method:
as §2

The next series concerns A549. The series is described as follows: Antiproliferative activity against human A549 cells after 72 hrs by MTT assay. The note with it: A549, 72 h. The class given is functional, cell-based. In a few lines:
as §2

The target of series [6] is T2, Prostaglandin G/H synthase 1 (Bos taurus, UniProt O62664).
T2 sequence (O62664 whole entry): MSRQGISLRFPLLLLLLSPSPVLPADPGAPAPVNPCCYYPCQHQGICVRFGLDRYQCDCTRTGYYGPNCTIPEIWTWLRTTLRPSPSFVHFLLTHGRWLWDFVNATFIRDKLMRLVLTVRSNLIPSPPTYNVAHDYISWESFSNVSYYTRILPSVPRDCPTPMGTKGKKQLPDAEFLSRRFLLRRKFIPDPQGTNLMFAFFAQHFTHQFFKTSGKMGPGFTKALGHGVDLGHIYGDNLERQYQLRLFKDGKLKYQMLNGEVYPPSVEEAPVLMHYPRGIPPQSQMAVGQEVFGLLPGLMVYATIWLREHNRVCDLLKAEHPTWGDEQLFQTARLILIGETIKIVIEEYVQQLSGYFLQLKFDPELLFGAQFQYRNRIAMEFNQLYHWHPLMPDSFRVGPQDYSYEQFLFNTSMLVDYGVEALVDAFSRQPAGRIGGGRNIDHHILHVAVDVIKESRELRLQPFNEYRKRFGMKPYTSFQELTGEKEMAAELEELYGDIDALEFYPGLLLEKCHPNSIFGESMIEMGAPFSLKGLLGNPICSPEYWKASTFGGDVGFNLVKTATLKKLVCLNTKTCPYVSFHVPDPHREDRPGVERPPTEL
The series is described as follows: Inhibition of COX1 in calf endotheliocyte assessed as 6keto-PGF1alpha production pretreated for 20 mins followed by addition of 10 uM arachidonic acid as substrate for 20 mins by radioimmuno assay. In a few lines: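 Endothelial cells from neonatal calf thoracic aorta plated at 1.0×10^6 in DMEM with 10% FBS and grown 24 h at 37 °C in 5% CO₂. Compound or DMSO added for 20 min, then arachidonic acid (10 μM) for another 20 min. 6-keto-PGF1α in the medium quantified by radioimmunoassay. IC50 is the mean of four determinations.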

Series [7] deals with Mus musculus. The series is described as follows: Toxicity in mouse xenografted with B16F10 cells assessed as body weight at 40 mg/kg, iv measured after 25 days (reference value: 28.1 +/- 1.7 g). The settings on record: in vivo, 600 h. The series is classed as organism-based, B16-F10. In a few lines:
as §1

Series [8] deals with T3, Polyunsaturated fatty acid 5-lipoxygenase (Rattus norvegicus, UniProt P12527).
T3 sequence (P12527 whole entry): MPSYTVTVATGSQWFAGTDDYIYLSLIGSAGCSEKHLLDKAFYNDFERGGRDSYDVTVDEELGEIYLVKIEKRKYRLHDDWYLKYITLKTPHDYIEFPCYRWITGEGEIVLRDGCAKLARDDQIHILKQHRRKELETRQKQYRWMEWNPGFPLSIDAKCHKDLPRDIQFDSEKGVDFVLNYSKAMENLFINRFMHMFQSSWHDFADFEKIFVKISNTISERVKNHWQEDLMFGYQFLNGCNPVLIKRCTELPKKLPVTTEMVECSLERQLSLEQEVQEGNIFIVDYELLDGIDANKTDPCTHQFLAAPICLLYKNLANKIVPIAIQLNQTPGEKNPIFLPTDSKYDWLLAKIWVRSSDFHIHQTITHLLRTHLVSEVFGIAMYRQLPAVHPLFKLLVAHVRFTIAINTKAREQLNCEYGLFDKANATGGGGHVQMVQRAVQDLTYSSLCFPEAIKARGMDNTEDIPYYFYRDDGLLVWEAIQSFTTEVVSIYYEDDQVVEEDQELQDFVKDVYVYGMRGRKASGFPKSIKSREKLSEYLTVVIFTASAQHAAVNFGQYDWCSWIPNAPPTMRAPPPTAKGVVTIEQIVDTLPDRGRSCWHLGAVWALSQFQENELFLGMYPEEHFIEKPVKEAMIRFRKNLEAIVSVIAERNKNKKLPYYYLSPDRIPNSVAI
The series is described as follows: Inhibition of 5-LOX in Sprague-Dawley rat leukocytes assessed as A23187 stimulated LTB4 production pretreated for 30 mins followed by addition of A23187 for 30 mins by EIA. The class given is cell-based. The gist of the method:
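Rat peritoneal leukocytes collected from Sprague-Dawley rats primed i.p. with 0.2% glycogen (20 mL/kg). Cells in Hanks solution plated at 1.0×10^6/well and held 10 min at 37 °C. Pretreated 30 min with L-cysteine (10 mM), indomethacin (1 mg/L) and compound or DMSO. A23187 added for 30 min. LTB4 in the clarified supernatant measured by EIA; % inhibition from OD; IC50 by Bliss method.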

Series [9] can be described thus: Selectivity index, ratio of IC50 for rat COX2 to IC50 for calf COX1. In a few lines:
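Ratio of COX-2 IC50 to COX-1 IC50. COX-2 was measured in rat peritoneal macrophages: 1.0×10^6/well in RPMI 1640 with 5% FCS, grown 24 h, COX-1 inactivated with 1 mM aspirin, COX-2 induced with LPS 1 µg/mL for 6 h, compound added for 30 min, then arachidonic acid 10 µM for 20 min, PGE2 read by EIA. COX-1 was measured in calf aortic endothelial cells by 6-keto-PGF1α radioimmunoassay.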

A short description of series [10]: Antitumor activity against mouse B16F10 cells xenografted in mouse assessed as inhibition of tumor growth at 20 mg/kg, iv after 25 days. The series is classed as functional. The settings on record: B16-F10, iv, 600 h.
In series [11] the test system is Mus musculus. The series is described as follows: Toxicity in mouse xenografted with B16F10 cells assessed as body weight at 20 mg/kg, iv measured after 25 days (reference value: 28.1 +/- 1.7 g). The class given is organism-based, B16-F10. The settings on record: in vivo, 600 h.
The target of series [12] is T4, Prostaglandin G/H synthase 2 (Homo sapiens, UniProt P35354).
T4 sequence (P35354 whole entry): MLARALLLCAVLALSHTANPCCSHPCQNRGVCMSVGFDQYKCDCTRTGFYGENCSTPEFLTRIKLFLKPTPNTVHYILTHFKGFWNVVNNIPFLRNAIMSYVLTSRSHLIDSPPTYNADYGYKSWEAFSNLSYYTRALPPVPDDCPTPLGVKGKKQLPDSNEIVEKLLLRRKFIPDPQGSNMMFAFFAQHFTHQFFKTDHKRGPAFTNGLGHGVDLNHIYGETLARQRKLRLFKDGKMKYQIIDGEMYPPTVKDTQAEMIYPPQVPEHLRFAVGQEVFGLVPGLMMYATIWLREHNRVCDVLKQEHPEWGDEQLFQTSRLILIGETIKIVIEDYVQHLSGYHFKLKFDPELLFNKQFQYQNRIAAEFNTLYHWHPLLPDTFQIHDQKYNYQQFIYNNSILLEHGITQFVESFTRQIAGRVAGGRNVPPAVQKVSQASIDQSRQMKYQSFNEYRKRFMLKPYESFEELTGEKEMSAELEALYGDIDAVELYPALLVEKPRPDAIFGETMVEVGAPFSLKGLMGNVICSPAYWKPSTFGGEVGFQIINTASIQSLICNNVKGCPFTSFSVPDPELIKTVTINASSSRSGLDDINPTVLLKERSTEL
The series is described as follows: Inhibition of COX-2 (unknown origin).

The term inhibition in vivo denotes the relative decrease from the control value, in per cent. As a reminder, the pIC50 is the IC50 on a negative log10 scale, so that one unit is a factor of ten.

pIC50: −log10 of the molar value.

`COc1cc(/C=C/C(=O)OCCSc2nc(-c3ccc(S(C)(=O)=O)cc3)n(-c3ccc(C(F)(F)F)cc3)n2)ccc1O`: the inhibition in vivo at 40 mg/kg in series [1] is 58.9%. Further, the pIC50 was 5.13 in series [2]; 5.04 in series [3]; 6.68 in series [4]; 5.06 in series [5]; 5.17 with A549; 4.69 in [6]. Also, in series [8], the pIC50 is 6.09. Also, the Activity in the series on Mus musculus [7] was 26.3 g. Moreover, the Ratio IC50 in series [9] was 0.01.

As for `O=c1[nH]cc(F)c(=O)[nH]1` [FLUOROURACIL], in series [10], the inhibition in vivo at 20 mg/kg came out at 68.2%. For the same molecule, the Activity in the series on Mus musculus [11] was 26 g.

For `CSc1nc(-c2ccc(S(N)(=O)=O)cc2)n(-c2ccc(Cl)cc2)n1`, the pIC50 in [2] was 4.43; in series [3] it was 4.38; in series [5] it was 4.49; in the series with A549, 4.53; in series [12], 6.43.

With `CC(=O)Oc1ccc(/C=C/C(=O)OCCSc2nc(-c3ccc(S(C)(=O)=O)cc3)n(-c3ccc(F)cc3)n2)cc1OC(C)=O`, the pIC50 in series [2] was 4.81; in series [3], 4.89; in series [4] it was 6.74; in [5], 4.85; in the series on A549 it was 4.93; in series [8], 5.98.

In the case of `CS(=O)(=O)c1ccc(-c2nc(SCCCOC(=O)/C=C/c3ccccc3)nn2-c2ccc(Br)cc2)cc1`, the negative-log IC50 (pIC50) was 4.66 in series [2]; 4.61 in [3]; 6.38 in series [4]; 4.71 in [5]; 4.65 in the series on A549; 4.34 in series [6]. Further, the pIC50 in [8] is 5.89. Further, the Ratio IC50 in series [9] was 0.009.

For `CC(=O)Oc1ccc(/C=C/C(=O)OCCCSc2nc(-c3ccc(S(C)(=O)=O)cc3)n(-c3ccc(Br)cc3)n2)cc1OC(C)=O`, the negative-log IC50 (pIC50) in series [2] is 4.83; in series [3], 4.93; in series [4], 6.54; in series [5] it was 4.89; in the series with A549, 4.89; in [8] it was 6.00.

Take `CS(=O)(=O)c1ccc(-c2nc(SCCCNC(=O)/C=C/c3ccc(O)c(O)c3)nn2-c2ccc(F)cc2)cc1`: the pIC50 in series [2] is 4.64; in series [3], 4.68; in series [4] it was 6.92; in series [5] it was 4.73; in the series with A549, 4.65; in series [6], 4.88. Moreover, the pIC50 in series [8] is 6.15. In addition, the Ratio IC50 in series [9] was determined as 0.009.

For the origin of these results see ChEMBL document CHEMBL3745688, “Discovery of novel hybrids of diaryl-1,2,4-triazoles and caffeic acid as dual inhibitors of cyclooxygenase-2 and 5-lipoxygenase for cancer therapy” (Eur J Med Chem, 2016).
